Legend:
[1] = test system: P31 (mesothelioma) cells; test: EZ4U viability assay in resistance models, P31; format: cell-based; details: read-out: IC50 P31, 96 h exposure
Summary of the method: (§1)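 Cells were seeded at 2 × 10^3 per well and allowed to recover for 24 h. Test compound was then added in growth medium and exposed for 96 h. Viable cell proportion was read with the EZ4U kit. Media, all with 10% FBS: SW1573 and 2R120 in DMEM, A2780 and A2780/cis in RPMI 1640, P31 in MEM. Cells were grown at 37 °C in 5% CO2.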

[2] = test system: A2780/cis cells (cisplatin-selected subline); test: EZ4U viability assay in resistance models, A2780/cis; format: cell-based; details: for IC50: read-out: IC50 A2780/cis, EZ4U assay, 96 h exposure
Summary of the method: as §1

[3] = test system: SW480 (colon adenocarcinoma) cells; test: MTT cytotoxicity assay, SW480 cells; format: cell-based, human; details: read-out: IC50 SW480, 96 h exposure, mean ± SD
Summary of the method: (§2)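 Cells were seeded in MEM at 1.5 × 10^3 (CH1), 4.0 × 10^3 (A549) or 2.5 × 10^3 (SW480) per well, given 24 h to resume exponential growth, then exposed to serial dilutions for 96 h. Medium was replaced with RPMI 1640 plus MTT in PBS (5 mg/mL solution) for 4 h, then DMSO. OD was read at 550 nm. At least three independent experiments were run, with triplicates per concentration.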

[4] = test system: CH1 (ovarian carcinoma) cells; test: MTT cytotoxicity assay, CH1 cells; format: cell-based, human; details: read-out: IC50 CH1, 96 h exposure, mean ± SD
Summary of the method: as §2

[5] = test system: P31/cis cells (cisplatin-resistant subline); test: EZ4U viability assay in resistance models, P31/cis; format: cell-based; details: read-out: IC50 P31/cis, 96 h exposure
Summary of the method: as §1

[6] = test system: ABCC1-overexpressing 2R120 cells; test: EZ4U viability assay in resistance models, 2R120; format: cell-based, human; details: read-out: IC50 2R120, 96 h exposure
Summary of the method: as §1

[7] = test system: SW1573 cells (chemosensitive parental non-small-cell lung cancer line); test: EZ4U viability assay in resistance models, SW1573; format: cell-based, human; details: read-out: IC50 SW1573, 96 h exposure
Summary of the method: as §1

[8] = Reversed-phase HPLC lipophilicity; format: physicochemical; details: RP-HPLC, C18, methanol/15 mM aqueous formic acid, extrapolated to 100% H2O, 25 °C
Summary of the method: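 Isocratic runs on a silica-based C18 column (4.6 mm × 250 mm), with methanol/15 mM aqueous formic acid from 5:95 to 50:50 depending on compound polarity. Flow 1.00 mL/min, UV 210 nm. […] Each compound ran at least twice in at least three mobile-phase compositions. log kw came from linear extrapolation of log k' versus methanol fraction.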

[9] = test system: A2780 cells; test: Total Pt uptake levels by ICP-MS; format: cell-based; details: 2 h drug exposure
Summary of the method: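 A2780 cells (4 × 10^5 per well) settled for 24 h, then were exposed to test compound for 2 h at 37 °C. After two ice-cold PBS washes, cells were lysed in tetramethylammonium hydroxide and diluted in 0.6 N HNO3. Pt was measured by ICP-MS against matrix-matched standards with 1 ppb indium internal standard and corrected for a cell-free blank well. Values are relative mean and SD from at least two independent experiments.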

[10] = test system: A2780 (ovarian carcinoma) cells; test: EZ4U viability assay in resistance models, A2780; format: cell-based; details: read-out: IC50 A2780, 96 h exposure
Summary of the method: as §1

[11] = test system: A549 (non-small-cell lung carcinoma) cells; test: MTT cytotoxicity assay, A549 cells; format: cell-based, human; details: read-out: IC50 A549, 96 h exposure, mean ± SD
Summary of the method: as §2

Row | log kw [8] | IC50 [10] | Molecule | IC50 [1] | IC50 [2] | IC50 [3] | IC50 [4] | IC50 [5] | IC50 [6] | IC50 [7] | -fold resistance A2780/cis ([2]; A2780/cis versus A2780) | Cellular drug uptake (total Pt levels) [9] | IC50 [11]
1 | – | – | N.N.[Cl][Pt][Cl] [cisplatin] | 4 ± 0.3 µM | 3.7 ± 0.3 µM | 3.5 ± 0.3 µM | 0.16 ± 0.03 µM | > 20 µM | > 20 µM | 6.5 ± 0.1 µM | – | – | –
2 | 1.79 ± 0.01 | 0.5 ± 0.3 µM | CC(=O)[O-].CC(=O)[O-].N.NC1CCCCC1.[Cl-].[Cl-].[Pt+4] [satraplatin, (OC-6-43)-diacetatoamminedichlorido(cyclohexylamine)platinum(IV)] | – | 5.7 ± 0.2 µM | – | – | – | – | – | 11.4 fold | enhanced drug uptake | –
3 | 0.09 ± 0.01 | – | (OC-6-54)-Dichlorido(N,N-dimethylethane-1,2-diamine)-hydroxidomethoxidoplatinum(IV) [1b] | – | – | 40 ± 14 µM | 2.5 ± 0.2 µM | – | – | – | – | – | 73 ± 3 µM
